Columns and labels:
[1] = target: T1, C-C chemokine receptor type 5 (Homo sapiens, UniProt P51681); assay: Inhibition of replication of R5 HIV1 Ba-L in MOLT4/CCR5 cells; type: functional, cell-based; settings: Human immunodeficiency virus 1, MOLT-4
Target sequence in this assay (P51681 whole entry, looked up): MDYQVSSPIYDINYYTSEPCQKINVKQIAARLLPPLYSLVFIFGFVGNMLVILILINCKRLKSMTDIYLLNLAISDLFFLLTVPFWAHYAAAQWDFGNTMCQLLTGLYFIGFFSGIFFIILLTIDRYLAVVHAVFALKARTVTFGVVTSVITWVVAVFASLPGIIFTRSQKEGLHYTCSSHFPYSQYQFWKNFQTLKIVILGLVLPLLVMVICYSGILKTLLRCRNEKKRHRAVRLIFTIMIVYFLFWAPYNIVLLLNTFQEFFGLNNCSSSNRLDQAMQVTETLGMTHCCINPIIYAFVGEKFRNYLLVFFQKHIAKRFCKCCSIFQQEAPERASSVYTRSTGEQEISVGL

[2] = target: T1, C-C chemokine receptor type 5; assay: Displacement of [125I]RANTES from CCR5 expressed in CHO cells; type: cell-based
Target sequence in this assay (P51681 whole entry): as the sequence (P51681 whole entry, looked up) above

[3] = target: T1, C-C chemokine receptor type 5; settings: Human immunodeficiency virus 1; Ba-L; MOLT-4; 5 nM
Target sequence in this assay (P51681 whole entry, looked up): as above

[4] = tested on: Human immunodeficiency virus 1; assay: Inhibition of replication of R5 HIV1 CTV in PMBC; type: functional, organism-based; settings: Human immunodeficiency virus 1, CTV
How it was run: (§1)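 PHA-stimulated PBMCs infected with clinical isolate (11-55 ng p24 per 4 × 10⁶ cells) for 4 h, washed to remove unadsorbed virus, then seeded at 2 × 10⁵ cells/well with a range of compound concentrations. On day 4 cells were split 1:2 into medium with the same compound level. IC50/IC90 for inhibition of replication; triplicate, repeated 3 or 4 times with PBMCs from different donors; means reported.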

[5] = tested on: Human immunodeficiency virus 1; assay: Inhibition of replication of R5 HIV1 HKW in PMBC; type: functional, organism-based; settings: Human immunodeficiency virus 1, HKW; how it was run: as §1
[6] = tested on: Human immunodeficiency virus 1; assay: Inhibition of replication of R5 HIV1 HNK in PMBC; type: functional, organism-based; settings: Human immunodeficiency virus 1, HNK; how it was run: as §1
[7] = tested on: Human immunodeficiency virus 1; assay: Inhibition of replication of R5 HIV1 HTN in PMBC; type: functional, organism-based; settings: Human immunodeficiency virus 1, HTN; how it was run: as §1
[8] = tested on: Human immunodeficiency virus 1; assay: Inhibition of replication of R5 HIV1 HHA in PMBC; type: functional, organism-based; settings: Human immunodeficiency virus 1, HHA; how it was run: as §1
[9] = tested on: Human immunodeficiency virus 1; assay: Inhibition of replication of R5 HIV1 KK in PMBC; type: functional, organism-based; settings: Human immunodeficiency virus 1, KK; how it was run: as §1
[10] = Plasma concentration in Sprague-Dawley rat after 5 min at 1 mg/kg, iv; type: ADME, organism-based; design: dose 1 mg/kg, route intravenous
How it was run: (§2)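 Blood was drawn at set times (rat tail vein, dog cephalic vein, monkey femoral vein) and spun to plasma. Plasma was run on C8 HPLC, 1-min fractions counted by liquid scintillation.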

[11] = Plasma concentration in Beagle dog after 5 min at 1 mg/kg, iv; type: ADME, organism-based, Canis lupus familiaris; design: dose 1 mg/kg, route intravenous; how it was run: as §2
[12] = Plasma concentration in cynomolgus monkey after 5 min at 1 mg/kg, iv; type: ADME, organism-based, Macaca fascicularis; design: dose 1 mg/kg, route intravenous; how it was run: as §2
[13] = AUC (0-24h) in Sprague-Dawley rat at 1 mg/kg, iv; type: ADME, organism-based; design: time < 24 hr, dose 1 mg/kg, route intravenous; settings: plasma; how it was run: as §2
[14] = AUC (0-24h) in Beagle dog at 1 mg/kg, iv; type: ADME, organism-based, Canis lupus familiaris; design: time < 24 hr, dose 1 mg/kg, route intravenous; settings: plasma; how it was run: as §2
[15] = AUC (0-24h) in cynomolgus monkey at 1 mg/kg, iv; type: ADME, organism-based, Macaca fascicularis; design: time < 24 hr, dose 1 mg/kg, route intravenous; settings: plasma; how it was run: as §2
[16] = Half life in Sprague-Dawley rat plasma at 1 mg/kg, iv; type: ADME, organism-based; design: dose 1 mg/kg, route intravenous; how it was run: as §2
[17] = Half life in Beagle dog plasma at 1 mg/kg, iv; type: ADME, organism-based, Canis lupus familiaris; design: dose 1 mg/kg, route intravenous; how it was run: as §2
[18] = Half life in cynomolgus monkey plasma at 1 mg/kg, iv; type: ADME, organism-based, Macaca fascicularis; design: dose 1 mg/kg, route intravenous; how it was run: as §2
[19] = Cmax in Sprague-Dawley rat plasma at 3 mg/kg, po; type: ADME, organism-based; design: dose 3 mg/kg, route oral
[20] = Cmax in Beagle dog plasma at 3 mg/kg, po; type: ADME, organism-based, Canis lupus familiaris; design: dose 3 mg/kg, route oral
[21] = Tmax in Sprague-Dawley rat plasma at 3 mg/kg, po; type: ADME, organism-based; design: dose 3 mg/kg, route oral
[22] = Tmax in Beagle dog plasma at 3 mg/kg, po; type: ADME, organism-based, Canis lupus familiaris; design: dose 3 mg/kg, route oral
[23] = Tmax in cynomolgus monkey plasma at 3 mg/kg, po; type: ADME, organism-based, Macaca fascicularis; design: dose 3 mg/kg, route oral
[24] = Cmax in cynomolgus monkey plasma at 3 mg/kg, po; type: ADME, organism-based, Macaca fascicularis; design: dose 3 mg/kg, route oral
[25] = AUC (0-24h) in Sprague-Dawley rat at 3 mg/kg, po; type: ADME, organism-based; design: time < 24 hr, dose 3 mg/kg, route oral; settings: plasma
[26] = AUC (0-24h) in Beagle dog at 3 mg/kg, po; type: ADME, organism-based, Canis lupus familiaris; design: time < 24 hr, dose 3 mg/kg, route oral; settings: plasma
[27] = AUC (0-24h) in cynomolgus monkey at 3 mg/kg, po; type: ADME, organism-based, Macaca fascicularis; design: time < 24 hr, dose 3 mg/kg, route oral; settings: plasma
[28] = Bioavailability in Sprague-Dawley rat at 3 mg/kg, po; type: ADME, organism-based; settings: in vivo
[29] = Bioavailability in Beagle dog at 3 mg/kg, po; type: ADME, organism-based, Canis lupus familiaris; settings: in vivo
[30] = Bioavailability in cynomolgus monkey at 3 mg/kg, po; type: ADME, organism-based, Macaca fascicularis; settings: in vivo
[31] = target: T2, C-C chemokine receptor type 1 (Homo sapiens, UniProt P32246); assay: Displacement of [125I]RANTES from CCR1 expressed in CHO cells; type: cell-based
T2 sequence (P32246 whole entry): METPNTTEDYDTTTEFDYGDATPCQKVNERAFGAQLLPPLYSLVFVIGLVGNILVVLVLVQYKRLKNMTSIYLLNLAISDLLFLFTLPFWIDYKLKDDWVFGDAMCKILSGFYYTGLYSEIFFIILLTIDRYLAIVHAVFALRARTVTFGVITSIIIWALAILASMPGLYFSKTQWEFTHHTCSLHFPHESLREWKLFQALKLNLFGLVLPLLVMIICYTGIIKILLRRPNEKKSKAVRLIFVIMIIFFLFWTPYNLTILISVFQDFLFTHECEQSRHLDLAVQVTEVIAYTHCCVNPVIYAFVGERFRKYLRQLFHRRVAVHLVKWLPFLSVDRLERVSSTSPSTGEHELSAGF
How it was run: (§3)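 CHO cells stably expressing the named chemokine receptor were incubated with the [125I]-labelled ligand (RANTES for CCR5 and CCR1, eotaxin for CCR3, TARC for CCR4) and varying compound concentrations. IC50 for inhibition of ligand binding is the mean of triplicate measurements.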

[32] = target: T3, C-C chemokine receptor type 3 (Homo sapiens, UniProt P51677); assay: Displacement of [125I]eotaxin from CCR3 expressed in CHO cells; type: cell-based; how it was run: as §3
T3 sequence (P51677 whole entry): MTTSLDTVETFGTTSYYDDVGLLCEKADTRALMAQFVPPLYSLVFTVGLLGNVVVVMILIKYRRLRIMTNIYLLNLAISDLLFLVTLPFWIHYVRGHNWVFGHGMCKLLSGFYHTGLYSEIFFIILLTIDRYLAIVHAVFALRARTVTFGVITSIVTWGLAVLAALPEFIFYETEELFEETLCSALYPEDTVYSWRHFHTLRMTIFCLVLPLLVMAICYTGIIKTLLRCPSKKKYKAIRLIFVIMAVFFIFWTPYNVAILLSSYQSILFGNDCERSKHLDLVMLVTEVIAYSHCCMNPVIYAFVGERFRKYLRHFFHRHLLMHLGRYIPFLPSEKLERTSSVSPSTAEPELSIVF

[33] = target: T4, C-C chemokine receptor type 4 (Homo sapiens, UniProt P51679); assay: Displacement of [125I]TARC from CCR4 expressed in CHO cells; type: cell-based; how it was run: as §3
T4 sequence (P51679 whole entry): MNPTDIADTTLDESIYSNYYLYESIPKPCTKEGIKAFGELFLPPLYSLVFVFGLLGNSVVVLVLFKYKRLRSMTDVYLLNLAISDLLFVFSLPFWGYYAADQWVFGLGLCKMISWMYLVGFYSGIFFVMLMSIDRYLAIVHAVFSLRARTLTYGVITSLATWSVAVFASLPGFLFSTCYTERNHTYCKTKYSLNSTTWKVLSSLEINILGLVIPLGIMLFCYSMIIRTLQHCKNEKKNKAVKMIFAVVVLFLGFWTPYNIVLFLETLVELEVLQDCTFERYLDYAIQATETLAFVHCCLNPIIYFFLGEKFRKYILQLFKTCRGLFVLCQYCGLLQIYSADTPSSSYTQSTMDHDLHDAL

[34] = target: T5, C-C chemokine receptor type 7 (Homo sapiens, UniProt P32248); assay: Displacement of [125I]MIP-3beta from CCR7 expressed in CHO cells; type: cell-based
T5 sequence (P32248 whole entry): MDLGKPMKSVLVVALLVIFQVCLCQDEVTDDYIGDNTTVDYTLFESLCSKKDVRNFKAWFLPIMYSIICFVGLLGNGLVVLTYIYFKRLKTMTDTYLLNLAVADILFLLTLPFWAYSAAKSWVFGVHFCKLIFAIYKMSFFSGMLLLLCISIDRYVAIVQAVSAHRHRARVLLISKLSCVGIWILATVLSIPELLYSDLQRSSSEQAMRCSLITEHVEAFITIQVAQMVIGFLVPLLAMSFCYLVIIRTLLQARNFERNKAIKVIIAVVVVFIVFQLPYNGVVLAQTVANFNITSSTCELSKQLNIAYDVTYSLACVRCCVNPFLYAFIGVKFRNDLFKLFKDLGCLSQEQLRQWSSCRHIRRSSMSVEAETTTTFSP
How it was run: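 CHO cells stably expressing CCR7, run in the same way as the CCR5 binding assay. Binding of [¹²⁵I]-MIP-3β was measured across a range of test compound concentrations. IC50 is the concentration that inhibits ligand binding by 50%, reported as the mean of triplicate measurements.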

CCCCOCCOc1ccc(-c2ccc3c(c2)C=C(C(=O)Nc2ccc([S+]([O-])Cc4cncn4CCC)cc2)CCN3CC(C)C)cc1 (configuration not stated)
IC90 [1]: 860 nM | IC50 [2]: 1.9 nM

CCCCOCCOc1ccc(-c2ccc3c(c2)/C=C(/C(=O)Nc2ccc([S@@+]([O-])Cc4cncn4CCC)cc2)CCCCCN3CC(C)C)cc1
IC50 [2]: 67 nM

CCCCOCCOc1ccc(-c2ccc3c(c2)/C=C(/C(=O)Nc2ccc([S@@+]([O-])Cc4cncn4CCC)cc2)CCCN3CCC)cc1
IC50 [2]: 1.7 nM | inhibition [3]: 72%

CCCCOCCOc1ccc(-c2ccc3c(c2)/C=C(/C(=O)Nc2ccc([S@@+]([O-])Cc4nncn4CCC)cc2)CCCN3CC(C)C)cc1
IC90 [1]: 10 nM | IC50 [2]: 2.4 nM

CCCCOCCOc1ccc(-c2ccc3c(c2)/C=C(/C(=O)Nc2ccc([S@@+]([O-])Cc4cncn4CCC)cc2)CCCN3Cc2cnn(C)c2)cc1
IC90 [1]: 11 nM | IC50 [2]: 1.7 nM

CCCCOCCOc1ccc(-c2ccc3c(c2)/C=C(/C(=O)Nc2ccc([S@@+]([O-])Cc4nncn4CCC)cc2)CCCN3CCC)cc1
IC50 [2]: 2.2 nM

CCCCOCCOc1ccc(-c2ccc3c(c2)/C=C(/C(=O)Nc2ccc([S@@+]([O-])Cc4cncn4CCC)cc2)CCCCN3CC(C)C)cc1
IC90 [1]: 19 nM | IC50 [2]: 6.8 nM

CCCCOCCOc1ccc(-c2ccc3c(c2)/C=C(/C(=O)Nc2ccc([S@@+]([O-])Cc4cncn4CCC)cc2)CCCCCN3CCC)cc1
IC50 [2]: 25 nM

CCCCOCCOc1ccc(-c2ccc3c(c2)/C=C(/C(=O)Nc2ccc([S@@+]([O-])Cc4cncn4CCC)cc2)CCCCN3CCC)cc1
IC50 [2]: 4.7 nM

CCCCOCCOc1ccc(-c2ccc3c(c2)/C=C(/C(=O)Nc2ccc([S@@+]([O-])Cc4cncn4CCC)cc2)CCCN3CC(C)C)cc1.CS(=O)(=O)O [CENICRIVIROC MESYLATE]
IC50 [4]: 0.07 nM | IC90 [4]: 0.31 nM | IC50 [5]: 0.049 nM | IC90 [5]: 0.16 nM | IC50 [6]: 0.087 nM | IC90 [6]: 0.36 nM | IC50 [7]: 0.089 nM | IC90 [7]: 0.32 nM | IC50 [8]: 0.024 nM | IC90 [8]: 0.13 nM | IC90 [1]: 0.81 nM | IC50 [9]: 0.043 nM | IC90 [9]: 0.19 nM | concentration at 5 min [10]: 8020 ng/mL | concentration at 5 min [11]: 2320 ng/mL | concentration at 5 min [12]: 3110 ng/mL | AUC(0-t) at 24 h [13]: 7610 ng·h/mL | AUC(0-t) at 24 h [14]: 2310 ng·h/mL | AUC(0-t) at 24 h [15]: 1450 ng·h/mL | half-life [16]: 4.85 h | half-life [17]: 5.04 h | half-life [18]: 6.09 h | Cmax [19]: 485 ng/mL | Cmax [20]: 570 ng/mL | Tmax [21]: 1.3 h | Tmax [22]: 2.7 h | Tmax [23]: 2 h | Cmax [24]: 116 ng/mL | AUC(0-t) at 24 h [25]: 2320 ng·h/mL | AUC(0-t) at 24 h [26]: 6010 ng·h/mL | AUC(0-t) at 24 h [27]: 670 ng·h/mL | bioavailability [28]: 10.2% | bioavailability [29]: 88.5% | bioavailability [30]: 15.6% | IC50 [31]: > 10000 nM | IC50 [32]: 2400 nM | IC50 [33]: 1100 nM | IC50 [34]: > 10000 nM
